Key:
Sphingosine kinase 1 [1] = biological target: T1, Sphingosine kinase 1 (Homo sapiens, UniProt Q9NYA1); assay: Inhibition of human C-terminal His6-tagged SPHK1 expressed in fall armyworm sf9 cells assessed as reduction in S1P formation using sphingosine as substrate after 1 hr by FITC-based caliper assay
Sphingosine kinase 1 [2] = biological target: T1, Sphingosine kinase 1; assay: Inhibition of human C-terminal His6-tagged SPHK1 expressed in fall armyworm sf9 cells assessed as reduction in ADP formation using sphingosine as substrate preincubated for 15 mins followed by substrate addition after 1 hr by transcreener-based fluorescence polarization assay
Sphingosine kinase 1 [3] = biological target: T1, Sphingosine kinase 1; assay: Inhibition of SPHK1 in human MDA1483 cells using C17-sphingosine as substrate assessed as reduction in C17-S1P formation preincubated for 30 mins with substrate measured after 15 mins by LC-MS analysis; type: cell-based
Sphingosine kinase 2 = biological target: T2, Sphingosine kinase 2 (Homo sapiens, UniProt Q9NRA0); assay: Inhibition of SPHK2 (unknown origin) by FITC-based caliper assay
T2 sequence (Q9NRA0 whole entry): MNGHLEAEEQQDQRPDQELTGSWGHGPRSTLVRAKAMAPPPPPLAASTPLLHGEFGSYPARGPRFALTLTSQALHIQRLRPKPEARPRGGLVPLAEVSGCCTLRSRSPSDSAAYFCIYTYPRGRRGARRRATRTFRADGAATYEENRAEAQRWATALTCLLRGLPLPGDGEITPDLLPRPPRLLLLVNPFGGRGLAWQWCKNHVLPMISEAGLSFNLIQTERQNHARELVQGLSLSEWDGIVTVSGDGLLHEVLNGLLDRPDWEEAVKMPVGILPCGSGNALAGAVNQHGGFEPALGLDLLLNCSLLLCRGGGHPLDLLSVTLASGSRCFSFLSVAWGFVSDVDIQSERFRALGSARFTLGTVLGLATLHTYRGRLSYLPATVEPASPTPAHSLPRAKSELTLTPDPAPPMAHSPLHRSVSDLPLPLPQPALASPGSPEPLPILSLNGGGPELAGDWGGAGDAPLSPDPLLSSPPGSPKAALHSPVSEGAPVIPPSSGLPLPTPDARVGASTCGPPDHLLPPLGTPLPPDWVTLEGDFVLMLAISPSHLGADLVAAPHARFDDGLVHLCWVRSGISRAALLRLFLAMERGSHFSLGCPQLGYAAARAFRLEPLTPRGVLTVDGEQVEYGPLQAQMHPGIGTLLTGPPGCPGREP
Outline: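 Recombinant SphK2 enzyme assay measuring FITC-S1P formation, with product resolved by microfluidic mobility-shift separation. Dose-response gives IC50. Reported values are the mean of two or more independent assays.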

Sphingosine kinase 1 [4] = biological target: T1, Sphingosine kinase 1; assay: Inhibition of SPHK1 in human whole-blood using C17-sphingosine as substrate assessed as reduction in C17-S1P production preincubated for 30 mins followed by substrate addition measured after 10 mins by MS analysis
[5] = biological target: Sphingosine 1-phosphate receptor 3 (Homo sapiens, UniProt Q99500); assay: Binding affinity to S1PR3 (unknown origin)
[6] = biological target: Sphingosine 1-phosphate receptor 5 (Homo sapiens, UniProt Q9H228); assay: Binding affinity to S1PR5 (unknown origin)
[7] = Cytotoxicity in human MDA1483 cells at 50 uM by MTT assay; type: cell-based; conditions: mda1483, 50 µM
[8] = Solubility of the compound; type: physicochemical
Sphingosine kinase 1 [9] = biological target: Sphingosine kinase 1 (Homo sapiens, UniProt Q9NYA1, S225A); assay: Binding affinity to human C-terminal His6-tagged SPHK1 S225A mutant expressed in fall armyworm sf9 cells after 1 hr by ITC analysis
Sphingosine kinase 1 (Homo sapiens, UniProt Q9NYA1, S225A), sequence (Q9NYA1 whole entry S225A): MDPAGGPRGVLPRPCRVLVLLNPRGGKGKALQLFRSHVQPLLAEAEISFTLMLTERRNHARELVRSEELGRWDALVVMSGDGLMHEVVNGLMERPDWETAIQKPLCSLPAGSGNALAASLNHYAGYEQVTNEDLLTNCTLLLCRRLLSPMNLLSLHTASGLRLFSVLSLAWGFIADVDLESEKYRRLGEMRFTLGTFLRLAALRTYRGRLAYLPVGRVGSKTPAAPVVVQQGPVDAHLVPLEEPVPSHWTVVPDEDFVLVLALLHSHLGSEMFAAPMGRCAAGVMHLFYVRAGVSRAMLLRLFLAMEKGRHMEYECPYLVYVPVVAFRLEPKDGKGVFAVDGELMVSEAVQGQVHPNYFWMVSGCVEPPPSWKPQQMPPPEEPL

T1 sequence (Q9NYA1 whole entry): as the sequence (Q9NYA1 whole entry S225A) above, with A225S counted along it
Sphingosine 1-phosphate receptor 5, sequence (Q9H228 whole entry): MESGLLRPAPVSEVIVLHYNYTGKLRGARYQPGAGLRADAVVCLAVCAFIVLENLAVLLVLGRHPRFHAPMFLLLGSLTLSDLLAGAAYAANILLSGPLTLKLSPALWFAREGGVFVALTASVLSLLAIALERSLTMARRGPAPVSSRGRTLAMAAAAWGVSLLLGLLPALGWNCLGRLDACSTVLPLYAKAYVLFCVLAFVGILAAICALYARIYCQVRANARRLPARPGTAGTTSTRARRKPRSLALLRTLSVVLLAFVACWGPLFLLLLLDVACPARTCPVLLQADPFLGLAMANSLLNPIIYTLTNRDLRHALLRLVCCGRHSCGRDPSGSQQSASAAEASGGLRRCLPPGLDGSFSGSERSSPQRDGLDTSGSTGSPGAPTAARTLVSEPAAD
Sphingosine 1-phosphate receptor 3, sequence (Q99500 whole entry): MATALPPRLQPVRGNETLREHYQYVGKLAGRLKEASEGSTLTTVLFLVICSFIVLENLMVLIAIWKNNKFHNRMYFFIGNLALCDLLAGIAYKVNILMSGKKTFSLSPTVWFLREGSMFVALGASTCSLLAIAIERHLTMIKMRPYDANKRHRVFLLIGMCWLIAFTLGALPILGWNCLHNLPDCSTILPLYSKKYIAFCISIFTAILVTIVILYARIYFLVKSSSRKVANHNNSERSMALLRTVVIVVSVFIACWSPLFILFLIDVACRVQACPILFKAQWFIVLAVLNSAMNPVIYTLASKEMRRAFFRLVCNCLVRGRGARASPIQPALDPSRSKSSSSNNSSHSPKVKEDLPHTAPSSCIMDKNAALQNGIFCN

Compound: Cc1nc2ccc(-c3ccc(CN4CCC[C@H]4CO)cc3)cc2n1C[C@@H]1CCCO1
- IC50 (Sphingosine kinase 1 [1]): > 100000 nM
- IC50 (Sphingosine kinase 1 [2]): > 100000 nM
- IC50 (Sphingosine kinase 1 [3]): > 100000 nM
- IC50 (Sphingosine kinase 2): > 100000 nM

Compound: Cc1cc(CS(=O)(=O)c2ccccc2)cc(OCc2ccc(CNCCO)cc2)c1
- IC50 (Sphingosine kinase 1 [1]): 14.6 nM
- IC50 (Sphingosine kinase 1 [2]): 5.3 nM
- IC50 (Sphingosine kinase 1 [3]): 3.5 nM
- IC50 (Sphingosine kinase 2): 35100 nM

Compound: Cc1nc2ccc(-c3ccc(CN4CCC[C@@H]4CO)cc3)cc2n1CC(C)C
- IC50 (Sphingosine kinase 1 [2]): 290 nM
- IC50 (Sphingosine kinase 1 [3]): 440 nM

Compound: Cc1nc2ccc(-c3ccc(CN4CCC[C@@H]4CO)cc3)cc2n1CC1CCCC1
- IC50 (Sphingosine kinase 1 [2]): 11 nM
- IC50 (Sphingosine kinase 1 [3]): 10 nM

Compound: O=S(=O)(Cc1cccc(OCc2ccc(CN3CCC[C@@H]3CO)cc2)c1)c1ccccc1
- IC50 (Sphingosine kinase 1 [1]): 2.4 nM
- IC50 (Sphingosine kinase 1 [4]): 35 nM
- IC50 (Sphingosine kinase 1 [2]): 2 nM
- IC50 (Sphingosine kinase 1 [3]): 0.3 nM
- IC50 (Sphingosine kinase 2): 164 nM

Compound: Cc1cc(CS(=O)(=O)c2ccccc2)cc(OCc2ccc(CN3CC[C@@H](O)C3)cc2)c1
- IC50 (Sphingosine kinase 1 [2]): 28 nM
- IC50 (Sphingosine kinase 1 [3]): 30 nM

Compound: Cc1nc2ccc(-c3ccc(CN4CCC[C@@H]4CO)cc3)cc2n1CCC1CCC1
- IC50 (Sphingosine kinase 1 [2]): 8 nM
- IC50 (Sphingosine kinase 1 [3]): 4 nM

Compound: Cc1nc(-c2cccc(OCc3ccc(CN4CCC[C@@H]4CO)cc3)c2)no1
- IC50 (Sphingosine kinase 1 [1]): 25 nM
- IC50 (Sphingosine kinase 1 [4]): 173 nM
- IC50 (Sphingosine kinase 1 [2]): 4.5 nM
- IC50 (Sphingosine kinase 1 [3]): 1.7 nM
- IC50 (Sphingosine kinase 2): 2.4 nM

Compound: CS(=O)(=O)Cc1cccc(OCc2ccc(CN3CCC[C@@H]3CO)cc2)c1
- IC50 (Sphingosine kinase 1 [2]): 439 nM
- IC50 (Sphingosine kinase 1 [3]): 519 nM

Compound: Cc1nc2ccc(-c3ccc(CN4CCC[C@@H]4CO)cc3)cc2n1CCC(C)C
- IC50 (Sphingosine kinase 1 [2]): 7 nM
- IC50 (Sphingosine kinase 1 [3]): 4 nM

Compound: Cc1nc2ccc(-c3ccc(CN4CCC[C@H]4CO)cc3)cc2n1C[C@H]1CCCO1
- IC50 (Sphingosine kinase 1 [1]): > 100000 nM
- IC50 (Sphingosine kinase 1 [2]): 31000 nM
- IC50 (Sphingosine kinase 1 [3]): 9800 nM
- IC50 (Sphingosine kinase 2): > 100000 nM

Compound: O=S(=O)(Cc1cccc(OCc2ccc(CN3CCC[C@@H]3CO)cc2)c1)C1CC1
- IC50 (Sphingosine kinase 1 [1]): 40.4 nM
- IC50 (Sphingosine kinase 1 [4]): 1470 nM
- IC50 (Sphingosine kinase 1 [2]): 10 nM
- IC50 (Sphingosine kinase 1 [3]): 1.7 nM
- IC50 (Sphingosine kinase 2): 164 nM

Compound: Cc1cc(CS(=O)(=O)c2ccccc2)cc(OCc2ccc(CN3C[C@@H](O)[C@@H](O)C3)cc2)c1
- IC50 (Sphingosine kinase 1 [1]): 3.9 nM
- IC50 (Sphingosine kinase 1 [4]): 38 nM
- IC50 (Sphingosine kinase 1 [2]): 3.9 nM
- IC50 (Sphingosine kinase 1 [3]): 1 nM
- IC50 (Sphingosine kinase 2): 7230 nM

Compound: Cc1cc(CS(=O)(=O)c2ccccc2)cc(OCc2ccc3[nH]cnc3c2)c1
- IC50 (Sphingosine kinase 1 [1]): 48000 nM
- IC50 (Sphingosine kinase 1 [2]): 48000 nM
- IC50 (Sphingosine kinase 1 [3]): 27000 nM

Compound: O=C(Nc1cccc(OCc2ccc(CN3CCC[C@@H]3CO)cc2)c1)c1ccccc1
- IC50 (Sphingosine kinase 1 [1]): 9820 nM
- IC50 (Sphingosine kinase 1 [4]): > 8800 nM
- IC50 (Sphingosine kinase 1 [2]): 3670 nM
- IC50 (Sphingosine kinase 1 [3]): 1200 nM
- IC50 (Sphingosine kinase 2): 145 nM

Compound: Cc1cc(CS(=O)(=O)c2ccccc2)cc(OCc2ccc3[nH]c(N)nc3c2)c1
- IC50 [5]: > 10000 nM
- IC50 (Sphingosine kinase 1 [1]): 1400 nM
- IC50 (Sphingosine kinase 1 [2]): 1700 nM
- IC50 [6]: > 10000 nM
- Activity [7]: Non-Toxic
- solubility [8]: Insoluble
- IC50 (Sphingosine kinase 1 [3]): 180 nM
- IC50 (Sphingosine kinase 2): 39600 nM

Compound: Cc1nc2ccc(-c3ccc(CN4CCC[C@@H]4CO)cc3)cc2n1C[C@@H]1CCCO1
- IC50 (Sphingosine kinase 1 [1]): 12700 nM
- IC50 (Sphingosine kinase 1 [2]): 4600 nM
- IC50 (Sphingosine kinase 1 [3]): 2100 nM
- IC50 (Sphingosine kinase 2): > 100000 nM
- Kd (Sphingosine kinase 1 [9]): 12000 nM

Compound: CC(C)c1cccc(OCc2ccc(CN3CCC[C@@H]3CO)cc2)c1
- IC50 (Sphingosine kinase 1 [1]): 4.8 nM
- IC50 (Sphingosine kinase 1 [4]): 19 nM
- IC50 (Sphingosine kinase 1 [2]): 0.8 nM
- IC50 (Sphingosine kinase 1 [3]): 0.6 nM
- IC50 (Sphingosine kinase 2): < 1.7 nM

Compound: Cc1nc2ccc(-c3ccc(CN4CCC[C@@H]4CO)cc3)cc2n1C[C@H]1CCCO1
- IC50 (Sphingosine kinase 1 [1]): 870 nM
- IC50 (Sphingosine kinase 1 [2]): 190 nM
- IC50 (Sphingosine kinase 1 [3]): 81 nM
- IC50 (Sphingosine kinase 2): 46000 nM
- Kd (Sphingosine kinase 1 [9]): 2900 nM

Compound: Cc1cc(CS(=O)(=O)c2ccccc2)cc(OCc2ccc(CN3CC[C@H](O)C3)cc2)c1
- IC50 (Sphingosine kinase 1 [1]): 2.6 nM
- IC50 (Sphingosine kinase 1 [4]): 5.2 nM
- IC50 (Sphingosine kinase 1 [2]): 3 nM
- IC50 (Sphingosine kinase 1 [3]): 0.03 nM
- IC50 (Sphingosine kinase 2): 443 nM

Compound: Cc1nc2ccc(-c3ccc(CN4CCC[C@@H]4CO)cc3)cc2n1Cc1ccccc1
- IC50 (Sphingosine kinase 1 [2]): 440 nM
- IC50 (Sphingosine kinase 1 [3]): 250 nM

Compound: Cc1cc(CS(=O)(=O)c2ccccc2)cc(OCc2ccc(CN3C[C@@H](O)[C@H](O)C3)cc2)c1
- IC50 (Sphingosine kinase 1 [1]): 2 nM
- IC50 (Sphingosine kinase 1 [4]): 6.4 nM
- IC50 (Sphingosine kinase 1 [2]): 2 nM
- IC50 (Sphingosine kinase 1 [3]): 0.17 nM
- IC50 (Sphingosine kinase 2): 465 nM

Compound: OC[C@H]1CCCN1Cc1ccc(COc2cccc(C3CCCCC3)c2)cc1
- IC50 (Sphingosine kinase 1 [1]): < 1.7 nM
- IC50 (Sphingosine kinase 1 [4]): 1.5 nM
- IC50 (Sphingosine kinase 1 [2]): 0.7 nM
- IC50 (Sphingosine kinase 1 [3]): 0.03 nM
- IC50 (Sphingosine kinase 2): < 1.7 nM

Compound: Cc1nc2ccc(-c3ccc(CN4CCCC4)cc3)cc2n1C[C@H]1CCCO1
- IC50 (Sphingosine kinase 1 [2]): > 100000 nM

— ChEMBL document CHEMBL4007442, “Discovery of a Potent and Selective Sphingosine Kinase 1 Inhibitor through the Molecular Combination of Chemotype-Distinct Screening Hits” (J Med Chem, 2017)
